Test [1] addresses T1, 2-C-methyl-D-erythritol 2,4-cyclodiphosphate synthase (Escherichia coli (strain K12)) (UniProt P62617).
T1 sequence (whole entry): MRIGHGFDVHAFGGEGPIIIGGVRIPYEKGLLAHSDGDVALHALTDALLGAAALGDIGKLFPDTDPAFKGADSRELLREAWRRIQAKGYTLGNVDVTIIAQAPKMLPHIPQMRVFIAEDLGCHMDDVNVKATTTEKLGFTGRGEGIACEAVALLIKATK
Nature of the test: Activation of Escherichia coli IspF-MEP complex assessed as increase in rate of […] formation at 100 uM by HPLC based […] formation assay relative to untreated control. For orientation: cAMP levels reflect the balance of adenylyl cyclase and phosphodiesterase activity.

The target of test [2] is T1, 2-C-methyl-D-erythritol 2,4-cyclodiphosphate synthase (Escherichia coli (strain K12)). Nature of the test: Activation of Escherichia coli IspF-MEP complex assessed as increase in rate of […] formation at 100 uM pre-incubated for 30 mins by HPLC based […] formation assay relative to untreated control.
Test [3] has the same target. Nature of the test: Activation of Escherichia coli IspF assessed as increase in rate of […] formation at 100 uM pre-incubated for 30 mins by HPLC based […] formation assay relative to untreated control.
For test [4] the target is unchanged. The test is described as follows: Activation of Escherichia coli IspF assessed as residual enzyme activity at 500 uM pre-incubated for 30 mins by HPLC based CMP formation assay.
For test [5] the target is unchanged. Nature of the test: Activation of Escherichia coli IspF-MEP complex assessed as increase in rate of […] formation at 1000 uM pre-incubated for 30 mins by HPLC based […] formation assay relative to untreated control. In short, it runs like this:
(§1)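 E. coli IspF alone or preformed IspF–MEP complex was incubated with 100 µM CDPME2P substrate. Test agents were present at 1000 µM or 700 µM, either without or after a 30 min pre-incubation. The rate of CMP formation was compared with a no-compound control run under the same pre-incubation; residual activity was taken after pre-incubation.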

For test [6] the target is unchanged. Nature of the test: Activation of Escherichia coli IspF-MEP complex assessed as increase in rate of […] formation at 1000 uM by HPLC based […] formation assay relative to untreated control. In a few lines:
as §1

Test [7] has the same target. Nature of the test: Activation of Escherichia coli IspF assessed as increase in rate of […] formation at 1000 uM pre-incubated for 30 mins by HPLC based […] formation assay relative to untreated control. In short, it runs like this: as §1
Test [8] has the same target. The test is described as follows: Activation of Escherichia coli IspF assessed as assessed as residual enzyme activity at 1000 uM pre-incubated for 30 mins by HPLC based […] formation assay relative to untreated control. In short, it runs like this:
as §1

For test [9] the target is unchanged. Nature of the test: Activation of Escherichia coli IspF assessed as increase in rate of […] formation at 1000 uM by HPLC based […] formation assay relative to untreated control. In a few lines: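 IspF activity was read as the rate of CMP formation from 100 µM CDPME2P, with the test compound at 1000 µM. The rate is expressed relative to a control run without compound.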

Test [10] shares this target. Nature of the test: Inhibition of Escherichia coli IspF-MEP complex at 700 uM by HPLC based […] formation assay. In short, it runs like this: as §1
In test [11] the target is T2, 2-C-methyl-D-erythritol 2,4-cyclodiphosphate synthase (Escherichia coli (strain K12), UniProt P62617).
T2 sequence (P62617 whole entry): T1 sequence (whole entry)
Nature of the test: Inhibition of Escherichia coli IspF by HPLC based […] formation assay.

Test [12] has as its target T1, 2-C-methyl-D-erythritol 2,4-cyclodiphosphate synthase (Escherichia coli (strain K12)). The test is described as follows: Inhibition of Escherichia coli IspF-MEP complex at 700 uM pre-incubated for 30 mins by HPLC based […] formation assay relative to untreated control. In short, it runs like this: as §1
The target in test [13] is T2, 2-C-methyl-D-erythritol 2,4-cyclodiphosphate synthase. The test is described as follows: Inhibition of Escherichia coli IspF-MEP complex by HPLC based […] formation assay.
Test [14] has as its target T1, 2-C-methyl-D-erythritol 2,4-cyclodiphosphate synthase (Escherichia coli (strain K12)). Nature of the test: Inhibition of Escherichia coli IspF-MEP complex at 100 uM pre-incubated for 30 mins by HPLC based […] formation assay.
The target is the same in test [15]. The test is described as follows: Inhibition of Escherichia coli IspF at 500 uM by HPLC based CMP formation assay.
For test [16] the target is unchanged. Nature of the test: Inhibition of Escherichia coli IspF-MEP complex at 500 uM by HPLC based CMP formation assay. The settings on record: TDE = time-dependent effect.

Calls of active or inactive are those of the source. No cut-off for these calls is given here.

Take `C[C@](O)(CO)[C@H](O)COP(=O)(O)OP(=O)(O)OC[C@H]1O[C@@H](n2ccc(N)nc2=O)[C@H](O)[C@@H]1O`: the result in test [1], in [2], in test [3] and in [4] was inactive.

`C[C@](O)(CO)[C@H](O)COP(=O)(O)CP(=O)(O)OC[C@H]1O[C@@H](n2ccc(N)nc2=O)[C@H](O)[C@@H]1O`: the result in test [1] was Active. Also, the fold change (FC) came out at 1.3 in [2] and 2.2 in test [3]. Moreover, the result in test [4] was inactive.

Take `C[C@](O)(CO)[C@H](O)COP(=O)(O)CP(=O)(O)O`: the outcome in test [5] and in [6] was inactive. Also, the figures for the fold change (FC) in [7] and in test [9] were 8.7 and 1.8, respectively. Also, the Activity in test [8] worked out at 54%.

One may read the inhibition as the drop in the measured response relative to a control, in per cent. As usually defined, the IC50 is the midpoint of a concentration-inhibition curve. A low value points to greater potency in that assay. With `Nc1ccn([C@@H]2O[C@H](COP(=O)(O)OP(=O)(O)O)[C@@H](O)[C@H]2O)c(=O)n1`, the inhibition result in [10] is “inactive”. In test [11], this compound showed an IC50 of 768 µM.

In the case of `Nc1ccn([C@@H]2O[C@H](COP(=O)(O)CP(=O)(O)O)[C@@H](O)[C@H]2O)c(=O)n1`, the inhibition in test [12] worked out at 74%; in test [10], 69%. Besides, the IC50 in test [13] is 343 µM; in test [11] it was 797 µM.

For `C[C@@](CO)(OP(=O)(O)O)[C@H](O)COP(=O)(O)CP(=O)(O)OC[C@H]1O[C@@H](n2ccc(N)nc2=O)[C@H](O)[C@@H]1O`, the fold change (FC) in [3] amounted to 7.6. Moreover, the inhibition in test [14] was 37%; in test [16], “tde”. In addition, the inhibition entry in test [15] was “inactive”. Besides, the Activity in test [4] was 60%.

The values are drawn from ChEMBL document CHEMBL3217705, “Synthesis and evaluation of stable substrate analogs as potential modulators of cyclodiphosphate synthase IspF” (Medchemcomm, 2013).
